From the EternaBench riboswitch data

System: MS2 coat protein
Experiment: apparent Kd, MS2 coat protein; higher = weaker binding; RNA-MaP array; FMN 200 µM where present
In short: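 Apparent Kd: the median of filtered binding-curve fits from single clusters. Designs were transcribed on Illumina sequencing-chip clusters by stalled E. coli RNA polymerase and titrated with SNAP-549-labelled MS2 coat protein from 0.7 or 1.5 nM, doubling to 3 µM, in 100 mM Tris-HCl pH 7.5, 80 mM KCl, 4 mM MgCl2, BSA, DTT, yeast tRNA and Tween-20. Each series ran without and then with constant ligand, and green signal was normalised to red-channel RNA signal and control-cluster median Fmax.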

[1] = designed as: OFF switch for flavin mononucleotide, no ligand
[2] = ligand present: flavin mononucleotide, designed as: OFF switch for flavin mononucleotide
[3] = designed as: ON switch for flavin mononucleotide, no ligand
[4] = ligand present: flavin mononucleotide, designed as: ON switch for flavin mononucleotide

Sequence | apparent Kd [1] [nM] | apparent Kd [2] [nM] | apparent Kd [3] [nM] | apparent Kd [4] [nM]
CUAGACUUAUCAGGAUAUCAUCGCGUGGAUUAACCCUGUGAUUACAUGAGGAUCACCCAUGUGCUUGAGAAGGGAUUACUAUUU | 28.8 | 114 |  | 
CUAGCUAUCGGAGGAUAUUCAUACCGGAAACGGACAUGAGGAUCACCCAUGUGCGGAAACGCUUGGGAGAAGGCCGAUAGCUAG |  |  | 210 | 18.9
CUAGCUAUCGGAGGAUAUUCAUACCGGAAACGGACAUGAGGAUCACCCAUGUGGCGAAAGCCAUGGGAGAAGGCCGAUAGCUAG |  |  | 1640 | 133
CUAUGUUAGCAGGAUAUGCCAUUAUUCCUUUUCGCAGAAGGGCUUACAUGAGGAUCACCCAUGUUACAUUUCUU | 12.4 | 17.6 |  | 
CUAUUGGUAACAGGAUAUAUGAGUCCUACAUGAGGAUCACCCAUGUAGGUGAUCAAACGUGAUUAGUAGAAGGGUUACCAAUAG |  |  | 15.6 | 7.77
CUAUUUAAUGCCUCAUGUACAUGAGGAUCACCCAUGUUAACUUAGGAUAUAUUUAUAUUGAUAGAGUAGAAGGAAGUACUAUUU | 25.4 | 27.3 |  | 
CUCAAACAUGAGGAUCACCCAUGUGUUGUCAUGGGAGGAUAUCCCAGUUCGUUGUCGUCGGGAGAAGGCCUAUGUC |  |  | 65 | 29.3
CUCAAACAUGAGGAUCACCCAUGUGUUGUCGUGGGAGGAUAUCCCAGUUCGGUGGCGUCGGGAGAAGGCCUAUGUC |  |  | 141 | 64.7
CUCAGCUCGUCAGGAUAUACGUCACUGCUUCGGCAGUGUGGUAAGAUCACAUGAGGAUCACCCAUGUAGAAGGGACGAGCUGAC | 12.7 | 316 |  | 
CUCAUCCUUACAGGCUGAGACAUGAGGAUCACCCAUGUAGGGAGAAGGGAGUUGGGCAUCUUGACUCAGGAUAUCCCGAAAGAC |  |  | 733 | 83.7
CUCCGACAUGUAGGAUAUGCGUGGCGAAGCUAUGCAGAAGGACAUGAGGAUCACCCAUGUCUUUCCGUCUGCGUACAGACGGAG | 17.4 | 57.3 |  | 
CUCCUCGAAGGAUAUACUGUGGAUCAUAAGUCAGGGAGGUUACAUGAGGAUCACCCAUGUAGAAGGUCGAGGUG | 67.2 | 428 |  | 
CUCCUGUAAGGAUAUCUGACAAGUGACGAAAGUCACAGUUCAGAGAAGGUACAUGAGGAUCACCCAUGUAGAAC | 32.2 | 139 |  | 
CUCUCACAGUCAGGAUAUGACGCGGAACAUGAGGAUCACCCAUGUGACGUCCCUCCAUGUACCCGUCAGAAGGGAUUAAUGGAC | 720 | 480 |  | 
CUCUGACAUGAGGAUCACCCAUGUGAGGAUAUGAUGCAGCAGUGGUCUACGCUGUGCAUCAGAAGGCACAUGUG | 101 | 33.4 |  | 
CUCUUUGUUGAGGAUAUGCACCAGCUCACUGACGCAGAAGGCGACACAUGAGGAUCACCCAUGUCAGUUCGCGU | 17.4 | 21.5 |  | 
CUGACGUUUGAAGGAUAUGACAUGUUGAAGCGUAUUGACAGCCCUGCACAUGAGGAUCACCCAUGUCAGAAGGUCAACCGUUGA | 7.11 | 20.3 |  | 
CUGAGCAAUGUAGGAUAUCGACUGGAAUACAGUCGAGAAGGACAUGAGGAUCACCCAUGUAAAUGAGUGAAUAAUAAAGCUCAG | 735 | 345 |  | 
CUGAGCUGAGGAUAUACAUGAGGAUCACCCAUGUGUUCCAGCUUGGGUACAGGCACAUGUAGAAGGCAGUUCGG | 55.1 | 21.4 |  | 
CUGAGUAGUCAGGAUAUGUGGUACAAAAGUACUGCAGAAGGGAUUACAUGAGGAUCACCCAUGUUUUCUUCAUG |  | 125 |  | 
CUGAUGUGAGGAUAUCGGGCUACGGCCAGGCCGCUAGCAUUCGAGAAGGCACAUGAGGAUCACCCAUGUGAGAA | 25.4 | 39.8 |  | 
CUGCCUUAUGUAGGAUAUGCAUAGCAUUGCUAUGCAGAAGGACAUGAGGAUCACCCAUGUAUGUAAUCAAUACAUAUCUGGCAG | 20.4 | 119 |  | 
CUGCGGUAGGAGAAGGACGGCGGGUUCUUUUCGUACAUGAGGAUCACCCAUGUAGGAUAUCCUACCUCAGGCGGCCUACUACAG | 5.89 | 7.42 |  | 
CUGGUUGUCGAGGAUAUGUCCCGGCUCGCUGACGCAGAAGGCGACACAUGAGGAUCACCCAUGUCGGUUCGCGU | 20.1 | 21.8 |  | 
CUGGUUGUCGUAGGAUAUGUAGGAUAUUCCUACAUGAGGAUCACCCAUGUUCGCAUGGAAGAAGGACAGAAGGACGAUGACCAA |  |  | 1160 | 8.77
CUGUGACGGUGCGCAAGUGGACGGAGAAGGCACACAUGAGGAUCACCCAUGUGAGCCUGCUAUUGUGAGGAUAUCCGUUCGUAC | 5.52 | 7.02 |  | 
CUGUGACGGUGCGCAAGUGGACGGAGAAGGGACACAUGAGGAUCACCCAUGUGGGCCUGCUAUUGUCAGGAUAUCCGUUCGUAC | 6.26 | 6.62 |  | 
CUGUGACGGUGCGCAAGUGGACGUAGAAGGCUCACAUGAGGAUCACCCAUGUGGGCCUGCGAGUGAGAGGAUAUACGUUCGUGC | 5.28 | 5.56 |  | 
